# Measurements: ChEMBL document CHEMBL4373703 (J Med Chem, 2019)
# The source made the active and inactive calls. The calls are words filed in the database; no cut-off is given here.
# Legend:
# Rattus norvegicus [1] = experiment: Antiarthritic activity in Lewis rat model of collagen-induced arthritis assessed as reduction in ankle histopathological scores at 0.1 mg/kg, po administered via gavage once daily starting from day 6 to day 16 relative to control; set-up: scale not given: the % may be the effect or the level left
# Rattus norvegicus [2] = experiment: Antiarthritic activity in Lewis rat model of collagen-induced arthritis assessed as reduction in ankle swelling at 0.1 mg/kg, po administered via gavage once daily starting from day 6 to day 16 and measured from day 11 to day 17 by caliper method
# hERG (KCNH2) = hERG (KCNH2) (Homo sapiens, UniProt Q12809); experiment: Inhibition of human ERG expressed in HEK293 cells at 10 uM at -80 mV holding potential by […] relative to control; assay type: cell-based; conditions: HEK293 cells expressing human ERG
# Chain of hERG (KCNH2) (Q12809 whole entry): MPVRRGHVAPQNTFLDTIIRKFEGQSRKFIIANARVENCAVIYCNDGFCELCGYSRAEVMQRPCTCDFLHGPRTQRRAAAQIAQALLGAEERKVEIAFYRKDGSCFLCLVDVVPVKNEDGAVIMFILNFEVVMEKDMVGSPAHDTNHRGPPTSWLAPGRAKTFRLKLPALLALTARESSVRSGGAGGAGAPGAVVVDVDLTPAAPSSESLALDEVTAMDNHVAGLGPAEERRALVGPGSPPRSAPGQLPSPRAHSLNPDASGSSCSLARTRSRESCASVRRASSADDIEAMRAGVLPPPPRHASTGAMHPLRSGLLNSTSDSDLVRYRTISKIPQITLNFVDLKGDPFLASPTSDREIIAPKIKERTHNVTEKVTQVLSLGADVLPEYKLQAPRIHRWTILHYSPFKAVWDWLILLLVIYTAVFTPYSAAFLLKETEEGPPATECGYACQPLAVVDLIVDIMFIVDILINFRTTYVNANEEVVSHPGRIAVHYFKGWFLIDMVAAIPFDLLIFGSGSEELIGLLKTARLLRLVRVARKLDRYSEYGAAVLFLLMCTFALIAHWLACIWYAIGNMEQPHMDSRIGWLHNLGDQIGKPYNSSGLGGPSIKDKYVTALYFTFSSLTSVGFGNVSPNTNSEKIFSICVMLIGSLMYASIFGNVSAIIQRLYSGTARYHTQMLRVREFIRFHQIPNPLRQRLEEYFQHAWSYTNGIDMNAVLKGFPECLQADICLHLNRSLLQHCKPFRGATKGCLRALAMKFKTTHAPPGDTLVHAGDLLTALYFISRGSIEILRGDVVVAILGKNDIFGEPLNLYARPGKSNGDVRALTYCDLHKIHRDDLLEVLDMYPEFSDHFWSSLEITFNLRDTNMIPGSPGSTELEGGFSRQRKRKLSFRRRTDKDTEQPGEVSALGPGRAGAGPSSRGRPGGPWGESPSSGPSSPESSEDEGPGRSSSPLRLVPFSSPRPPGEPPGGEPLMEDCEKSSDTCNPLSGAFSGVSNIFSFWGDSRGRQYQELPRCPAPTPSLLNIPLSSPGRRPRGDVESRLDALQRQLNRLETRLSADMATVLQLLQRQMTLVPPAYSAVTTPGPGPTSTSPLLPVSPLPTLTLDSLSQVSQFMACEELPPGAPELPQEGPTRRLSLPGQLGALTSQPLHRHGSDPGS
# [3] = Kinetic solubility of the compound; assay type: physicochemical; conditions: read-out: Kinetic_solubility
# [4] = Apparent permeability across apical to basolateral side in human Caco2 cells at 1 uM incubated for 2 hrs by LC-MS/MS analysis; assay type: ADME, cell-based; conditions: Caco-2
# [5] = Intrinsic clearance in human liver microsomes at 1 uM in presence of NADPH measured up to 30 mins by LC-MS/MS analysis; assay type: ADME, Microsome; conditions: read-out: CLH
# [6] = target: Voltage-gated inwardly rectifying potassium channel KCNH2 (Homo sapiens, UniProt Q12809); experiment: Inhibition of human ERG expressed in HEK293 cells at -80 mV holding potential by […]; assay type: cell-based
# Chain of Voltage-gated inwardly rectifying potassium channel KCNH2 (Q12809 whole entry): as above
# [7] = target: Epidermal growth factor receptor (Homo sapiens, UniProt P00533); experiment: Inhibition of N-terminal GST-tagged human EGFR (696 to end aminoacids) expressed in baculovirus infected Sf21 cells
# Chain of Epidermal growth factor receptor (P00533 whole entry, the tested form may be a part): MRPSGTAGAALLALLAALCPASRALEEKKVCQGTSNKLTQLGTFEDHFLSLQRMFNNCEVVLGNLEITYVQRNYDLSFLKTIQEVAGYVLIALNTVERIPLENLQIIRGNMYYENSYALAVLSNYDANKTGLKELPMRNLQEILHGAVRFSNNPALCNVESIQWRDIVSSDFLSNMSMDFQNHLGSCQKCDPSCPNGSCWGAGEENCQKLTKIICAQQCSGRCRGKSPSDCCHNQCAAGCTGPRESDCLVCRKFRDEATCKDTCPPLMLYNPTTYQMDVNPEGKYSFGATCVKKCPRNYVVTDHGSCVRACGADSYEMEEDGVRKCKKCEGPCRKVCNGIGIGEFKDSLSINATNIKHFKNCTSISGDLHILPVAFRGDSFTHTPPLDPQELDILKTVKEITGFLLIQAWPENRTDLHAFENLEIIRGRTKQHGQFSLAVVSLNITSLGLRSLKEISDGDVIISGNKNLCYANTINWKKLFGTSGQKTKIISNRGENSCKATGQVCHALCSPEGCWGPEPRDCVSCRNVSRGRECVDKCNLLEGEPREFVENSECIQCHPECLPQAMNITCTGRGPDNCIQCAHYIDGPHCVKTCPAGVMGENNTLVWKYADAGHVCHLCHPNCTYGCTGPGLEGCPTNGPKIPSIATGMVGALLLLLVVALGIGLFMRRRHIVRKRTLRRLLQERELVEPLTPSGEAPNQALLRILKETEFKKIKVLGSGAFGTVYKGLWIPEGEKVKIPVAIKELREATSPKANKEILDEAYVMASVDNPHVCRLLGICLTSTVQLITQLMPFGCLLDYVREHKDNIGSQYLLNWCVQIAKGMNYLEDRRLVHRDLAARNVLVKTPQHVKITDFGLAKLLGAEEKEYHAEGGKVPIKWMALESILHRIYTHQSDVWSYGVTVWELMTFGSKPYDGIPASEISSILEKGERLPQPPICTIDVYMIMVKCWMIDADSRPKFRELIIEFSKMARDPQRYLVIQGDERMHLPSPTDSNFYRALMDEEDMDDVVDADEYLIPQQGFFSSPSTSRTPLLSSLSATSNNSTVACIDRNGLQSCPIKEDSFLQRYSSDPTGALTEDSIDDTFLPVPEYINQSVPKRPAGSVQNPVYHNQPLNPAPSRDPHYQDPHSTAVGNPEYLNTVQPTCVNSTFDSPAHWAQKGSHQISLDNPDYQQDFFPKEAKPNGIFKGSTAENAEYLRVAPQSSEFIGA
# [8] = target: T1, Tyrosine-protein kinase BTK (Homo sapiens, UniProt Q06187); experiment: Covalent inhibition of N-terminal GST-fused human BTK (2-659(end) amino acids) expressed in baculovirus expression system using FITC-AHA-EEPLYWSFPAKKK-NH2 as substrate incubated for 90 mins by microfluidic off-Chip Mobility Shift Assay
# T1 sequence (Q06187 whole entry, the tested form may be a part): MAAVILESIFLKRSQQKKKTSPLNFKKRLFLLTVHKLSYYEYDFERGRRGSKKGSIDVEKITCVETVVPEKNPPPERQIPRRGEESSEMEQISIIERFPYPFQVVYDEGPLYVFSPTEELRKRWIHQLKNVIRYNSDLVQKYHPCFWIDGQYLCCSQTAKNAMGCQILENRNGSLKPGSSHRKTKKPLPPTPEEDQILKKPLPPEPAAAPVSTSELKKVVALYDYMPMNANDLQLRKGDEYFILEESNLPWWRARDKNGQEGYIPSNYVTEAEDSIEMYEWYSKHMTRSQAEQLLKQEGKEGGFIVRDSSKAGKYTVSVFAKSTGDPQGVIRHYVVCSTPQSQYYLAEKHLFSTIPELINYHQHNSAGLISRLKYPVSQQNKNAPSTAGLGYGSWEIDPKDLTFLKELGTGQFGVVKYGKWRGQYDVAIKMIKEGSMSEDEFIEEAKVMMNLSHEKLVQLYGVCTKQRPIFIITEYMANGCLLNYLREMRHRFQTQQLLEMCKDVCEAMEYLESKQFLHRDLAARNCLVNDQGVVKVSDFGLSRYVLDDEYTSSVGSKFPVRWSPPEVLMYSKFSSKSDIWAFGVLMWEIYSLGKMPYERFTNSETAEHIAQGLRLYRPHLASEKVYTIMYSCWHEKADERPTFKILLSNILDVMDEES
# [9] = Stability of the compound in plasma (unknown origin) assessed as compound remaining at 4 hrs; assay type: ADME, cell-free; conditions: read-out: Stability
# Mus musculus [10] = experiment: Inhibition of B cell activation in C57BL/6 mouse at 1 mg/kg, po after 0.25 hr relative to control; assay type: functional; conditions: Mus musculus, C57BL/6, po, 0.25 h
# [11] = Cmax in C57BL/6 mouse at 1 mg/kg, po; assay type: ADME, organism-based; set-up: dose 1 mg/kg, route oral; conditions: in vivo
# Mus musculus [12] = experiment: Inhibition of B cell activation in C57BL/6 mouse at 1 mg/kg, po after 24 hr relative to control; assay type: functional; conditions: Mus musculus, C57BL/6, po, 24 h
# Procedure, shortened: (§1)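 Normal C57BL/6 mice received a single oral dose of 1 mg/kg and were tested in an in vivo B cell stimulation assay. Inhibition of B cell activation was read at 1 h and 24 h after dosing.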
# Mus musculus [13] = experiment: Inhibition of B cell activation in C57BL/6 mouse at 1 mg/kg, po after 1 hr relative to control; assay type: functional; conditions: Mus musculus, C57BL/6, po, 1 h
# Procedure, shortened: as §1
# Homo sapiens = species on record: Homo sapiens; experiment: Selectivity ratio, ratio of IC50 for EGFR (unknown origin) to IC50 for full length human BTK ([…])
# [14] = target: Tyrosine-protein kinase BTK (Homo sapiens, UniProt Q06187, C481S); experiment: Inhibition of BTK Cys481S mutant (unknown origin)
# Chain of Tyrosine-protein kinase BTK (Homo sapiens, UniProt Q06187, C481S) (Q06187 2-659 C481S limits assumed): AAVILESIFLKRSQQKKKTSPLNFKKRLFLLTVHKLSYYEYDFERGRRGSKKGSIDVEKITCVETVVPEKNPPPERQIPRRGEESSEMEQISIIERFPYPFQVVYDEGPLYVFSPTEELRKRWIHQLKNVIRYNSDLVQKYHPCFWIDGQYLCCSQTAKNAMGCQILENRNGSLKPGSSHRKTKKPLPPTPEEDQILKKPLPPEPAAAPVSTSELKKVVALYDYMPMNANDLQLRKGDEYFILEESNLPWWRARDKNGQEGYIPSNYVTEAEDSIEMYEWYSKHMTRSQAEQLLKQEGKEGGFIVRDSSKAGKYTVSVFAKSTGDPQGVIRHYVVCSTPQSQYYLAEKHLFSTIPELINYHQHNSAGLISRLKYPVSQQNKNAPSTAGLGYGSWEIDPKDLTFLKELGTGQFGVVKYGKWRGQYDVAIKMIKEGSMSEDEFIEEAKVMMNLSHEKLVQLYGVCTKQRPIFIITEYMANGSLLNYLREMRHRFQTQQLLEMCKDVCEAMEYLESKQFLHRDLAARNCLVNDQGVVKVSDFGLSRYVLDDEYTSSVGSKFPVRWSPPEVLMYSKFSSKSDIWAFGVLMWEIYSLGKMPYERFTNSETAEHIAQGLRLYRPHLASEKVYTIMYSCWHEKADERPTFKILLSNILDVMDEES
# [15] = target: T1, Tyrosine-protein kinase BTK; experiment: Inhibition of BTK in human PBMC cells assessed as reduction in anti-IgM-stimulated CD69 expression on B cells preincubated for 60 mins followed by goat F(ab')2 anti-human IgM stimulation and measured after overnight incubation by flow cytometry; assay type: cell-based
# [16] = Efflux ratio in human Caco2 cells; assay type: ADME, cell-based; conditions: Caco-2
SMILES,solubility kinetic [3] [µM],"Papp A→B at 2 h, 1 µM [4] [×10⁻⁶ cm/s]",microsomal CLint at 1 µM [5] [µL/min/mg],IC50 [8] [µM],other results
CN(Cc1cnc2nc(N)nc(N)c2n1)c1ccc(C(=O)N[C@@H](CCC(=O)O)C(=O)O)cc1 [METHOTREXATE],,,,,Activity (Rattus norvegicus [1]): 60%; Activity (Rattus norvegicus [2]): Active
"C=CC(=O)N1CCC(Nc2ncnc(N)c2-c2ccc(Oc3ccccc3)cc2)C1 (single isomer, unassigned)",160,25.2,77,,inhibition at 10 µM (hERG (KCNH2)): 40%
C=CC(=O)N1CC2(CC(Nc3ncnc(N)c3-c3ccc(Oc4ccccc4)cc3)C2)C1,153,9.3,777,,Ki [6]: 0.78 µM
"C=CC(=O)N1CCCC(Nc2ncnc(N)c2-c2ccc(Oc3ccccc3)cc2)C1 (single isomer, unassigned)",,,598,,inhibition at 10 µM (hERG (KCNH2)): 43%; IC50 [7]: 0.55 µM
C=CC(=O)N1CCC(CNc2ncnc(N)c2-c2ccc(Oc3ccccc3)cc2C(F)(F)F)CC1,,,,> 100,
C=CS(=O)(=O)N1CCC(CNc2ncnc(N)c2-c2ccc(Oc3ccccc3)cc2)CC1,,,,,remaining at 4 h [9]: 16%
C=CC(=O)N1CCC(O)(CNc2ncnc(N)c2-c2ccc(Oc3ccccc3)cc2)CC1,169,9,68,,inhibition at 10 µM (hERG (KCNH2)): 45%; inhibition in vivo at 1 mg/kg (Mus musculus [10]): 37%; Cmax [11]: 257 nM; inhibition in vivo at 1 mg/kg (Mus musculus [12]): 15%; inhibition in vivo at 1 mg/kg (Mus musculus [13]): 42%
C=CC(=O)Nc1cccc(Oc2ccnc(N)c2-c2ccc(Oc3ccccc3)cc2)c1,,,,0.005,inhibition at 10 µM (hERG (KCNH2)): 81%; Ratio IC50 (Homo sapiens): 25 to 30; IC50 [7]: 0.14 µM
Nc1ncnc(NCC2CCN(C(=O)CCl)CC2)c1-c1ccc(Oc2ccccc2)cc1,,,,,remaining at 4 h [9]: 49%
C=CC(=O)N1CCC(CNc2ncnc(N)c2-c2cc(F)c(Oc3ccccc3)cc2F)CC1,,,143,0.16,
C=CC(=O)N1CCC(CNc2ncnc(N)c2-c2ccc(Oc3ccncc3)cc2)CC1,,,688,0.73,
C=CC(=O)NC1CCCN(c2ncnc(N)c2-c2ccc(Oc3ccccc3)cc2)C1 (stereo not drawn),,,,1.5,
C=CC(=O)N1CCC(CNc2ncnc(N)c2-c2ccc(C(=O)Nc3ccccc3)cc2)CC1,,,,1.2,
C=CC(=O)N1CCC(Nc2ncnc(N)c2-c2ccc(Oc3ccccc3)cc2)CC1,,,,1.51,
C=CC(=O)N1CCC(CNc2ncnc(N)c2-c2ccc(Oc3cccc(F)c3)cc2)CC1,,,199,,
C=CC(=O)N[C@@H]1CCC[C@H](Nc2ncnc(N)c2-c2ccc(Oc3ccccc3)cc2)C1 (relative stereo),134,11.9,27,,Ki [6]: 1.8 µM
CC(=O)N1CCC(CNc2ncnc(N)c2-c2ccc(Oc3ccccc3)cc2)CC1,,,,,IC50 [14]: 8.6 to 8.7 µM
C=CC(=O)N1CCC(CNc2ncnc(N)c2-c2ccc(Oc3ccc(F)cc3)cc2)CC1,,,143,0.15,
C=CC(=O)N1CCC(CNc2ncnc(N)c2-c2ccc(Oc3ccc(C)cc3)cc2)CC1,,,145,0.018,
C=CC(=O)N[C@H]1CC[C@@H](Nc2ncnc(N)c2-c2ccc(Oc3ccccc3)cc2)CC1,154,10,41,,
C=CC(=O)N[C@@H]1CC[C@H](Nc2ncnc(N)c2-c2ccc(Oc3ccccc3)cc2)C1 (relative stereo),158,23.6,202,,
C=CC(=O)Nc1cccc(Oc2ncncc2-c2ccc(Oc3ccccc3)cc2)c1,,,,,inhibition at 10 µM (hERG (KCNH2)): 46%
Nc1ncnc(NCC2CCN(C(=O)C3=CCC3)CC2)c1-c1ccc(Oc2ccccc2)cc1,,,,0.29,IC50 [15]: 0.29 µM
C=CC(=O)NC12CCC(Nc3ncnc(N)c3-c3ccc(Oc4ccccc4)cc3)(C1)C2,110,21.7,36,0.0099,IC50 [15]: 0.07 µM; efflux ratio [16]: 1.4; Ki [6]: 1.3 µM
C=CC(=O)Nc1cccc(Oc2ncnc(N)c2-c2ccc(Oc3ccccc3)cc2)c1,< 2.4,1.6,277,0.0029 to 0.003,inhibition at 10 µM (hERG (KCNH2)): 3%; IC50 [15]: 0.0099 µM; Ratio IC50 (Homo sapiens): 25 to 30; IC50 [7]: 0.078 µM; efflux ratio [16]: 4.3
C=CC(=O)Nc1cccc(Nc2ncnc(N)c2-c2ccc(Oc3ccccc3)cc2)c1,16,4.2,43,0.004,IC50 [15]: 0.019 µM; IC50 [7]: 0.004 µM; efflux ratio [16]: 1.6; Ki [6]: 0.53 µM
C=CC(=O)Nc1cccc(-c2c(N)ncnc2Nc2ccc(Oc3ccccc3)cc2)c1,,,,0.008,IC50 [7]: 0.001 µM
C=CC(=O)Nc1cccc(Oc2ccncc2-c2ccc(Oc3ccccc3)cc2)c1,,,,0.044,
C#CC(=O)N1CCC(CNc2ncnc(N)c2-c2ccc(Oc3ccccc3)cc2)CC1,,,,0.0002,remaining at 4 h [9]: 34%
